Measured values published in ChEMBL document CHEMBL5236592, “Induction of Ferroptosis in Glioblastoma and Ovarian Cancers by a New Pyrrole Tubulin Assembly Inhibitor” (J Med Chem, 2022).
The source made the active and inactive calls.

Experiments:
Type in all cases: functional, organism-based
Settings in all cases: time 40.0 day
SK-OV-3 [1] = assay: Induction of ferroptosis-mediated antitumor activity against human SK-OV-3 cells xenografted in BALB/C nu/nu mouse assessed as reduction in GPX4 protein expression in tumor at 25 mg/kg, ip administered every 2 days for 40 days by immunofluoresence staining based assay
Outline: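 Xenografts of U-87 MG or SKOV-3 (1 × 10^8 cells/mL, sc) in female BALB/c nu/nu mice, 4 per group. Treated ip at 25 mg/kg in 100 μL every 2 days versus saline, tumors collected at day 40. Paraffin sections (6 μm) were blocked at 37 °C for 30 min, then incubated with rabbit anti-GPX4 or anti-FTH1 and then Alexa Fluor 488 anti-rabbit, each for 45 min at 37 °C.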

SK-OV-3 [2] = assay: Antitumor activity against human SK-OV-3 cells xenografted in BALB/C nu/nu mouse assessed as reduction in CD31 expression in tumor at 25 mg/kg, ip administered every 2 days for 40 days by immunofluoresence staining based assay
Outline: (§1)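 Female BALB/c nu/nu mice, 10 weeks old, 4 per group. Received subcutaneous U-87 MG or SKOV-3 cells (1 × 10^8 cells/mL, harvested in log phase). Dosed ip with 100 μL at 25 mg/kg every 2 days; controls got 100 μL saline on the same schedule. Sacrificed at 40 days; tumors weighed, volume = ab²/2. Tumor sections (6 μm, paraffin) stained by immunofluorescence for Ki67 or CD31 with Alexa Fluor 488 secondary.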

Mus musculus [3] = assay: Upregulation of Akr1c1 mRNA expression in tumor of BALB/C nu/nu mouse xenografted with human U-87 MG cells at 25 mg/kg, ip administered every 2 days for 40 days by qPCR analysis
Outline: (§2)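 Female BALB/c nu/nu mice bearing sc U-87 MG or SKOV-3 xenografts were dosed ip at 25 mg/kg (100 μL) every 2 days, or given saline, and tumors were taken at day 40. RNA was extracted from about 20 mg of tissue. qPCR ran 40 cycles (95 °C 15 min; 94 °C 20 s; 60 °C 34 s) on a 69-gene panel. Fold change was by 2^–ΔΔCt, with ≥1.5 counted as increased.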

Mus musculus [4] = assay: Upregulation of Ptgs2 mRNA expression in tumor of BALB/C nu/nu mouse xenografted with human SK-OV-3 cells at 25 mg/kg, ip administered every 2 days for 40 days by qPCR analysis
Outline: (§3)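 Female BALB/c nu/nu mice, 10 weeks old, 4 per group. Inoculated s.c. with 1 × 10^8 cells/mL of log-phase U-87 MG or SKOV-3 cells. Dosed i.p. with 100 μL at 25 mg/kg every 2 days; controls got 100 μL saline. Tumors harvested on day 40. RNA extracted from about 20 mg of tissue. qPCR panel of 69 genes, 40 cycles (94 °C 20 s, 60 °C 34 s). Analysed by 2–ΔΔCt; fold ≥1.5 taken as increased.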

U-87MG ATCC [5] = assay: Antitumor activity against human U-87 MG cells xenografted in BALB/C nu/nu mouse assessed as reduction in Ki67 expression in tumor at 25 mg/kg, ip administered every 2 days for 40 days by immunofluoresence staining based assay; outline: as §1
Mus musculus [6] = assay: Upregulation of Dpp4 mRNA expression in tumor of BALB/C nu/nu mouse xenografted with human SK-OV-3 cells at 25 mg/kg, ip administered every 2 days for 40 days by qPCR analysis; outline: as §2
Mus musculus [7] = assay: Upregulation of Lpcat3 mRNA expression in tumor of BALB/C nu/nu mouse xenografted with human U-87 MG cells at 25 mg/kg, ip administered every 2 days for 40 days by qPCR analysis; outline: as §3
Mus musculus [8] = assay: Upregulation of Cisd1 mRNA expression in tumor of BALB/C nu/nu mouse xenografted with human SK-OV-3 cells at 25 mg/kg, ip administered every 2 days for 40 days by qPCR analysis; outline: as §2
Mus musculus [9] = assay: Upregulation of Sat1 mRNA expression in tumor of BALB/C nu/nu mouse xenografted with human U-87 MG cells at 25 mg/kg, ip administered every 2 days for 40 days by qPCR analysis; outline: as §3
Mus musculus [10] = assay: Upregulation of Hspb1 mRNA expression in tumor of BALB/C nu/nu mouse xenografted with human SK-OV-3 cells at 25 mg/kg, ip administered every 2 days for 40 days by qPCR analysis; outline: as §3
U-87MG ATCC [11] = assay: Induction of ferroptosis-mediated antitumor activity against human U-87 MG cells xenografted in BALB/C nu/nu mouse assessed as increase in Fe2+ level in tumor at 25 mg/kg, ip administered every 2 days for 40 days
Outline: (§4)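 U-87 MG or SKOV-3 sc xenografts (1 × 10^8 cells/mL) in female BALB/c nu/nu mice, 4 per group. Given 25 mg/kg ip in 100 μL every 2 days, or saline. Tumors harvested on day 40 and assayed for LPO, MDA, lactic acid, total glutathione (GSH + GSSG), ATP and Fe2+.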

Mus musculus [12] = assay: Upregulation of Slc7a11 mRNA expression in tumor of BALB/C nu/nu mouse xenografted with human SK-OV-3 cells at 25 mg/kg, ip administered every 2 days for 40 days by qPCR analysis; outline: as §3
Mus musculus [13] = assay: Upregulation of Acsl4 mRNA expression in tumor of BALB/C nu/nu mouse xenografted with human U-87 MG cells at 25 mg/kg, ip administered every 2 days for 40 days by qPCR analysis; outline: as §2
Mus musculus [14] = assay: Upregulation of Alfm1 mRNA expression in tumor of BALB/C nu/nu mouse xenografted with human U-87 MG cells at 25 mg/kg, ip administered every 2 days for 40 days by qPCR analysis; outline: as §2
Mus musculus [15] = assay: Upregulation of PPIF mRNA expression in tumor of BALB/C nu/nu mouse xenografted with human U-87 MG cells at 25 mg/kg, ip administered every 2 days for 40 days by qPCR analysis; outline: as §3
U-87MG ATCC [16] = assay: Induction of ferroptosis-mediated antitumor activity against human U-87 MG cells xenografted in BALB/C nu/nu mouse assessed as increase in lactic acid level in tumor at 25 mg/kg, ip administered every 2 days for 40 days by biochemical analysis; outline: as §4
Mus musculus [17] = assay: Upregulation of ALOX5 mRNA expression in tumor of BALB/C nu/nu mouse xenografted with human SK-OV-3 cells at 25 mg/kg, ip administered every 2 days for 40 days by qPCR analysis; outline: as §2
Mus musculus [18] = assay: Upregulation of Clsd1 mRNA expression in tumor of BALB/C nu/nu mouse xenografted with human U-87 MG cells at 25 mg/kg, ip administered every 2 days for 40 days by qPCR analysis; outline: as §2
Mus musculus [19] = assay: Upregulation of Acsf2 mRNA expression in tumor of BALB/C nu/nu mouse xenografted with human U-87 MG cells at 25 mg/kg, ip administered every 2 days for 40 days by qPCR analysis; outline: as §2
Mus musculus [20] = assay: Upregulation of Gpx4 mRNA expression in tumor of BALB/C nu/nu mouse xenografted with human U-87 MG cells at 25 mg/kg, ip administered every 2 days for 40 days by qPCR analysis; outline: as §3

Measured: Activity

COc1cc(C(=O)c2cn(-c3ncccn3)cc2-c2ccco2)cc(OC)c1OC
active: all assays above
